ChEMBL document CHEMBL1156665, “Potent inhibition of human phosphodiesterase-5 by icariin derivatives” (J Nat Prod, 2008)
pIC50: −log10 of the molar value. Activity calls are given as the source filed them. No cut-off for these calls is given here.

Columns and labels:
[1] = molecular target: T1, cGMP-specific 3',5'-cyclic phosphodiesterase (Homo sapiens, UniProt O76074); assay: Inhibition of human recombinant PDE5A1 expressed in COS7 cells; type: cell-based, COS-7
[2] = molecular target: T2, Cone cGMP-specific 3',5'-cyclic phosphodiesterase subunit alpha' (Homo sapiens, UniProt P51160); assay: Inhibition of human PDE6C at 10 uM; settings: in the assay text read “at 10-fold PDE5A1 IC50” for “at 10 uM”
T2 sequence (P51160 whole entry): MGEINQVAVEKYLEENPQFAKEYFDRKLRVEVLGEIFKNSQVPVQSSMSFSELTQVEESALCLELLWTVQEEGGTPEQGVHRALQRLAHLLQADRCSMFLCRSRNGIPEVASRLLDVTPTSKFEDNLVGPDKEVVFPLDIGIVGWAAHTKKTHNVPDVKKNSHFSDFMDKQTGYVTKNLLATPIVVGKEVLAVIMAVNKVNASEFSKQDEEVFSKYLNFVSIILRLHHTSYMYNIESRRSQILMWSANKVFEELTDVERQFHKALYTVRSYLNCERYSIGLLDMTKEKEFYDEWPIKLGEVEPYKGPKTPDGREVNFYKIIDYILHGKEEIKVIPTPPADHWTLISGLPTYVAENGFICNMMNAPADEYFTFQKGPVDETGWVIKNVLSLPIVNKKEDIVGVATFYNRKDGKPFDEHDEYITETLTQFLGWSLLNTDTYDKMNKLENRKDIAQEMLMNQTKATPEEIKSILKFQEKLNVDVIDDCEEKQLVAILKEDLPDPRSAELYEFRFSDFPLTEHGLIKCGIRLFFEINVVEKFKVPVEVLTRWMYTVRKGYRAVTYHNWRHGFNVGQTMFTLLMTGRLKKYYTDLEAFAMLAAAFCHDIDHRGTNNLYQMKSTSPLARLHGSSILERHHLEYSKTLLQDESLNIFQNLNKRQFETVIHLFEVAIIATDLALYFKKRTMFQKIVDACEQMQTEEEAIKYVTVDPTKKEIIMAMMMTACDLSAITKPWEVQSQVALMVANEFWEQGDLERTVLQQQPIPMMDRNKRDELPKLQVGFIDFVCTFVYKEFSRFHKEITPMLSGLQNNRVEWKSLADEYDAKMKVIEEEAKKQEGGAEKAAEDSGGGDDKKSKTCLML
Method in brief: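 Human PDE6C run under the same conditions as the PDE5A1 assay (Kincaid–Manganiello method, modified), at 0.5 U enzyme per sample. Compounds tested at a single concentration 10-fold above their PDE5A1 IC50. Mean ± SD of at least two experiments in triplicate.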

[3] = molecular target: T1, cGMP-specific 3',5'-cyclic phosphodiesterase; assay: Inhibition of human recombinant PDE5A1 expressed in COS7 cells at 10 uM; type: cell-based; settings: COS-7
Method in brief: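 Full-length human PDE5A1 cDNA expressed in COS-7 cells as the enzyme source. Activity measured by the Kincaid and Manganiello method with minor modifications. Individual compounds screened at a single 10 µM concentration; plant extracts at 50 µg/mL. Results are mean ± SD of at least two experiments in triplicate.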

[4] = Inhibition of human platelet cAMP-specific phosphodiesterase
Method in brief: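 Platelets from healthy volunteers' blood, pelleted by centrifugation at 4 °C, resuspended in 10 mM Tris/HCl pH 7.4 and lysed by three freeze–thaw cycles. Lysate (64 µg protein/mL) incubated 5 min at 30 °C with 0.5 µM cAMP plus [3H]-cAMP in 30 mM Tris-HCl pH 7.4, 4 mM MgCl2. Product converted with nucleotidase and separated on DEAE-Sephadex. [3H]-adenosine counted by scintillation. Tested at 1–250 µM, IC50 from sigmoidal fit. Mean ± SD of three experiments in triplicate.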

Homo sapiens [5] = organism: Homo sapiens; assay: Selectivity ratio of IC50 for human cAMP-PDE to IC50 for human PDE5A1
Method in brief: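 cAMP-PDE IC50 divided by PDE5A1 IC50. cAMP-PDE from human platelet lysate (64 µg protein/mL) with 0.5 µM cAMP/[3H]-cAMP, 5 min at 30 °C, at 1–250 µM. PDE5A1 was recombinant human full-length enzyme expressed in COS-7 cells. IC50s from sigmoidal fits.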

[6] = molecular target: T2, Cone cGMP-specific 3',5'-cyclic phosphodiesterase subunit alpha'; assay: Inhibition of human PDE6C
[7] = Cytotoxicity against human fibroblasts at 100 uM after 24 hrs by MTT assay; type: cell-based; settings: fibroblast
Method in brief: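 Human skin fibroblasts exposed 24 h to 0.25–100 µM in DMEM-F12 with 10% heat-inactivated FBS, 1% penicillin, 1% L-glutamine. Medium then replaced with MTT 0.5 mg/mL in PBS, 3 h at 37 °C. Formazan extracted with 2-propanol/DMSO (9:1), 15 min at 37 °C, absorbance read at 560 nm.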

Homo sapiens [8] = organism: Homo sapiens; assay: Selectivity ratio of IC50 for human PDE6C to IC50 for human PDE5A1
Method in brief: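 PDE6C IC50 divided by PDE5A1 IC50. PDE6C assayed as for PDE5A1 (modified Kincaid–Manganiello method, 0.5 U enzyme/sample). PDE5A1 was full-length human recombinant enzyme expressed in COS-7 cells. IC50s from sigmoidal curve fits. Mean ± SD of at least two experiments in triplicate.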

With `CC(C)=CCc1c(O)cc(O)c2c1OC(c1ccc(O)cc1)CC2=O` (centres undefined) [SOPHORAFLAVANONE B] as the molecule, how does the pIC50 [1] read?
The pIC50 was 4.79.

With `COc1ccc(-c2oc3c4c(cc(O)c3c(=O)c2O)OC(C)(C)CC4)cc1` as the molecule, how does the pIC50 [1] read?
Its pIC50 is 4.34.

What about the Activity [2] of the same molecule?
Its Activity is “inactive”.

With `COc1ccc(-c2oc3c(CC=C(C)C)c(O)cc(O)c3c(=O)c2O[C@@H]2O[C@@H](C)[C@H](O)[C@@H](O)[C@H]2O)cc1` [ICARISIDE II] as the molecule, how does the pIC50 [1] read?
The pIC50 was 6.80.

With `COc1ccc(-c2oc3c(CC=C(C)C)c(O)cc(O)c3c(=O)c2O[C@@H]2O[C@H](C)[C@@H](O)[C@H](O)[C@@H]2O)cc1` as the molecule, how does the Activity [2] read?
Its Activity is “inactive”.

With `COc1ccc(-c2oc3c(CC=C(C)C)c(OCCO)cc(O)c3c(=O)c2O[C@@H]2O[C@H](C)[C@@H](O)[C@H](O)[C@@H]2O)cc1` as the molecule, how does the pIC50 [1] read?
Its pIC50 is 6.44.

And the inhibition [2]?
The inhibition was 86%.

Which inhibition [3] does the source give for `O=c1c(O)c(-c2ccc(O)c(O)c2)oc2cc(O)cc(O)c12` here?
The inhibition was 23%.

With `COc1ccc(-c2oc3c(CC=C(C)C)c(O[C@@H]4O[C@H](CO)[C@@H](O)[C@H](O)[C@H]4O)cc(O)c3c(=O)c2O[C@@H]2O[C@@H](C)[C@H](O)[C@@H](O)[C@H]2O)cc1` [ICARIIN] as the molecule, how does the pIC50 [1] read?
The pIC50 was 5.23.

And the inhibition [2]?
Its inhibition is 45%.

With `O=C1C[C@@H](c2ccc(O)cc2)Oc2cc(O)cc(O)c21` as the molecule, how does the inhibition [3] read?
Its inhibition is 6%.

With `CC(C)=CCc1c(O)cc(O)c2c(=O)c(O)c(-c3ccc(O)c(O)c3)oc12` as the molecule, how does the pIC50 [1] read?
Its pIC50 is 6.15.

With `COc1ccc(-c2oc3c(CC=C(C)C)c(O)cc(O)c3c(=O)c2O)cc1` [ICARITIN] as the molecule, how does the pIC50 [1] read?
Its pIC50 is 5.66.

What about the Activity [2] of the same molecule?
Its Activity is “inactive”.

For `O=c1cc(-c2ccc(O)cc2)oc2cc(O)cc(O)c12`, which inhibition [3] is on record?
Its inhibition is 12%.

With `CCCc1nn(C)c2c(=O)[nH]c(-c3cc(S(=O)(=O)N4CCN(C)CC4)ccc3OCC)nc12` as the molecule, how does the pIC50 [4] read?
The pIC50 was 4.56.

With `COc1ccc(-c2oc3c(CC=C(C)C)c(OCCO)cc(O)c3c(=O)c2OCCO)cc1` as the molecule, how does the Ratio IC50 (Homo sapiens [5]) read?
The Ratio IC50 was 1300.

And the pIC50 [6]?
The pIC50 was 4.51.

What about the Activity [7] of the same molecule?
Its Activity is “Non-toxic”.

And the pIC50 [4]?
Its pIC50 is 4.02.

And the pIC50 [1]?
Its pIC50 is 7.13.

And the Activity [2]?
Its Activity is “inactive”.

What about the Ratio IC50 (Homo sapiens [8]) of the same molecule?
The Ratio IC50 was 418.

With `CC(C)=CCc1c(O)cc(O)c2c(=O)cc(-c3ccc(O)cc3)oc12` as the molecule, how does the pIC50 [1] read?
The pIC50 was 5.89.
